From ChEMBL document CHEMBL4715713, “Novel anticancer oridonin derivatives possessing a diazen-1-ium-1,2-diolate nitric oxide donor moiety: Design, synthesis, biological evaluation and nitric oxide release studies” (Bioorg Med Chem Lett, 2016)
Counter-ions that a name gives are not always drawn.

Columns and labels:
[1] = test system: Bel-7402; test: Antiproliferative activity against human Bel-7402 cells assessed as reduction in cell viability incubated for 72 hrs by MTT assay; type: functional, cell-based; conditions: Bel-7402, 72 h
Method in brief: (§1)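 Cells were exposed to a range of test concentrations for 72 h and viability was read by MTT. IC50 values were taken from the concentration-response data, and means ± SD are from n = 3.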

[2] = Prodrug release in human Bel-7402 cells assessed as NO release by measuring increase in nitrite/nitrate production at 50 uM measured upto 24 hrs by Griess reagent based assay; type: ADME, cell-based; conditions: bel-7402, 24 h
Method in brief: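 Bel-7402 cells were seeded at 15,000/mL and treated in triplicate with each compound at 50 µM for varying times. Nitrate/nitrite in the cell lysates was determined by the Griess assay. Values are the mean of three independent experiments.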

[3] = test system: Bel-7402; test: Antiproliferative activity against human Bel-7402 cells assessed as reduction in cell viability at 1 uM incubated for 72 hrs by MTT assay relative to control; type: functional
[4] = test system: Bel-7402; test: Antiproliferative activity against human Bel-7402 cells assessed as reduction in cell viability at 10 uM incubated for 72 hrs by MTT assay relative to control; type: functional
[5] = test system: K562; test: Antiproliferative activity against human K562 cells assessed as reduction in cell viability incubated for 72 hrs by MTT assay; type: functional, cell-based; conditions: K562, 72 h; method in brief: as §1
[6] = test system: HeLa; test: Antiproliferative activity against human HeLa cells assessed as reduction in cell viability incubated for 72 hrs by MTT assay; type: functional, cell-based; method in brief: as §1
[7] = test system: Bel-7402; test: Induction of apoptosis in human Bel-7402 cells assessed as apoptotic cells at 2.5 uM incubated for 36 hrs by Annexin V-FITC and PI staining based flow cytometry analysis (reference value: 6.20%); type: functional
[8] = test system: HepG2; test: Antiproliferative activity against human HepG2 cells assessed as reduction in cell viability incubated for 72 hrs by MTT assay; type: functional, cell-based; conditions: HepG2, 72 h; method in brief: as §1
[9] = test system: Bel-7402; test: Induction of cell cycle arrest in human Bel-7402 cells assessed as accumulation in S phase at 1.25 uM incubated for 36 hrs by PI staining based flow cytometry analysis (reference value: 19.68 %); type: functional
[10] = test system: Bel-7402; test: Induction of cell cycle arrest in human Bel-7402 cells assessed as accumulation in G2 phase at 1.25 uM incubated for 36 hrs by PI staining based flow cytometry analysis (reference value: 6.31 %); type: functional
[11] = test system: Bel-7402; test: Induction of cell cycle arrest in human Bel-7402 cells assessed as accumulation in G1 phase at 2.5 uM incubated for 36 hrs by PI staining based flow cytometry analysis (reference value: 74.01 %); type: functional
[12] = test system: Bel-7402; test: Induction of cell cycle arrest in human Bel-7402 cells assessed as accumulation in S phase at 2.5 uM incubated for 36 hrs by PI staining based flow cytometry analysis (reference value: 19.68 %); type: functional
[13] = test system: Bel-7402; test: Induction of cell cycle arrest in human Bel-7402 cells assessed as accumulation in G1 phase at 0.625 uM incubated for 36 hrs by PI staining based flow cytometry analysis (reference value: 74.01 %); type: functional
[14] = test system: Bel-7402; test: Induction of cell cycle arrest in human Bel-7402 cells assessed as accumulation in G1 phase at 1.25 uM incubated for 36 hrs by PI staining based flow cytometry analysis (reference value: 74.01 %); type: functional
[15] = test system: A549; test: Antiproliferative activity against human A549 cells assessed as reduction in cell viability incubated for 72 hrs by MTT assay; type: functional, cell-based; conditions: A549, 72 h; method in brief: as §1
[16] = test system: Bel-7402; test: Induction of cell cycle arrest in human Bel-7402 cells assessed as accumulation in G2 phase at 2.5 uM incubated for 36 hrs by PI staining based flow cytometry analysis (reference value: 6.31 %); type: functional
[17] = test system: Bel-7402; test: Induction of cell cycle arrest in human Bel-7402 cells assessed as accumulation in G2 phase at 0.625 uM incubated for 36 hrs by PI staining based flow cytometry analysis (reference value: 6.31 %); type: functional
[18] = test system: Bel-7402; test: Induction of cell cycle arrest in human Bel-7402 cells assessed as accumulation in S phase at 0.625 uM incubated for 36 hrs by PI staining based flow cytometry analysis (reference value: 19.68 %); type: functional
[19] = test system: Bel-7402; test: Induction of cell cycle arrest in human Bel-7402 cells assessed as increase in accumulation in S phase incubated for 36 hrs by PI staining based flow cytometry analysis; type: functional; conditions: dose 0.625-2.5 µM
[20] = test system: Bel-7402; test: Antiproliferative activity against human Bel-7402 cells assessed as reduction in cell viability incubated for 72 hrs in presence of O2-Chloromethyl-1-( morpholin -1-yl)diazen-1-ium-1,2-diolate by MTT assay; type: functional, cell-based; conditions: Bel-7402, 72 h

Row | SMILES | IC50 [1] | Drug metabolism [2] | inhibition at 1 µM [3] | inhibition at 10 µM [4] | other results
1 | C=C1C(=O)[C@]23[C@H](OC(=O)CCC(=O)OCO/N=[N+](\[O-])N4CCCC4)[C@H]1CC[C@H]2[C@@]12CO[C@@]3(O)[C@@H](O)[C@@H]1C(C)(C)CC[C@@H]2O | 13.3 µM | Metabolite_Detected | 15.9% | 93.2% | 
2 | C=C1C(=O)[C@]23[C@H](O)[C@H]1CC[C@H]2[C@@]12CO[C@]3(O)[C@@H](O)[C@@H]1C(C)(C)CC[C@@H]2O [ORIDONIN] | 7.12 µM |  | 29.9% | 93.6% | 
3 | C=C1C(=O)[C@]23[C@H](OC(=O)CCCC(=O)OCO/N=[N+](\[O-])N4CCOCC4)[C@H]1CC[C@H]2[C@@]12CO[C@@]3(O)[C@@H](O)[C@@H]1C(C)(C)CCC2=O | 1.84 µM | Metabolite_Detected | 87.8% | 93.9% | IC50 [5]: 8.48 µM; IC50 [6]: 2.46 µM; Activity [7]: 51.91%; IC50 [8]: 2.57 µM; Activity [9]: 29.99%; Activity [10]: 3.66%; Activity [11]: 58.98%; Activity [12]: 36.22%; Activity [13]: 68.47%; Activity [14]: 66.35%; IC50 [15]: 1.13 µM; Activity [16]: 4.8%; Activity [17]: 5.1%; Activity [18]: 26.42%; Activity [19]: Dose-dependent effect
4 | COc1cccc2c1C(=O)c1c(O)c3c(c(O)c1C2=O)C[C@@](O)(C(=O)CO)C[C@@H]3O[C@H]1C[C@H](N)[C@H](O)[C@H](C)O1 [DOXORUBICIN HYDROCHLORIDE] | 0.83 µM |  |  |  | 
5 | C=C1C(=O)[C@]23[C@H](OC(=O)CCC(=O)OCO/N=[N+](\[O-])N4CCOCC4)[C@H]1CC[C@H]2[C@@]12CO[C@@]3(O)[C@@H](O)[C@@H]1C(C)(C)CC[C@@H]2OC(C)=O | 3.03 µM |  | 85.8% | 94.5% | 
6 | C=C1C(=O)[C@]23[C@H](OC(=O)CCCC(=O)OCO/N=[N+](\[O-])N4CCCC4)[C@H]1CC[C@H]2[C@@]12CO[C@@]3(O)[C@@H](O)[C@@H]1C(C)(C)CC[C@@H]2O | 10.9 µM |  | 26.1% | 93.4% | 
7 | C=C1C(=O)[C@]23[C@H](OC(=O)CCC(=O)OCO/N=[N+](\[O-])N4CCOCC4)[C@H]1CC[C@H]2[C@@]12CO[C@@]3(O)[C@@H](O)[C@@H]1C(C)(C)CCC2=O | 3.26 µM |  | 71.3% | 93.1% | 
8 | C=C1C(=O)[C@]23[C@H](OC(=O)CCC(=O)OCO/N=[N+](\[O-])N4CCOCC4)[C@H]1CC[C@H]2[C@@]12CO[C@@]3(O)[C@@H](O)[C@@H]1C(C)(C)CC[C@@H]2O | 2.75 µM | Metabolite_Detected | 88.5% | 93.3% | 
9 | C=C1C(=O)[C@]23[C@H](OC(=O)CCC(=O)O)[C@H]1CC[C@H]2[C@@]12CO[C@@]3(O)[C@@H](O)[C@@H]1C(C)(C)CCC2=O | 9.07 µM |  |  |  | IC50 [20]: 5.28 µM
10 | [O-]/[N+](=N\OCCl)N1CCOCC1 | 24.6 µM |  |  |  | 
11 | C=C1C(=O)[C@]23[C@H](OC(=O)CCCC(=O)OCO/N=[N+](\[O-])N4CCCC4)[C@H]1CC[C@H]2[C@@]12CO[C@@]3(O)[C@@H](O)[C@@H]1C(C)(C)CCC2=O | 17 µM | Metabolite_Detected | 13.5% | 93.9% | 
12 | C=C1C(=O)[C@]23[C@H](OC(=O)CCCC(=O)OCO/N=[N+](\[O-])N4CCOCC4)[C@H]1CC[C@H]2[C@@]12CO[C@@]3(O)[C@@H](O)[C@@H]1C(C)(C)CC[C@@H]2O | 2.53 µM |  | 83.8% | 92.7% | 
13 | C=C1C(=O)[C@]23[C@H](OC(=O)CCC(=O)OCO/N=[N+](\[O-])N4CCCC4)[C@H]1CC[C@H]2[C@@]12CO[C@@]3(O)[C@@H](O)[C@@H]1C(C)(C)CCC2=O | 14.6 µM |  | 24.2% | 93.6% | 
